Assay outcomes as filed in PubChem.
An excerpt weighted towards active compounds, which were near 2.5% of everything screened.
eLon inh: E. coli protease La inhibition. P0A9M0. purified E. coli Lon protease, fluorescence polarization. inhibition, % at 7.94 µM. 0.42% of 360,000 active. AID 602123; in the data active = inhibition above about 13%, passing the limit was not always enough
PAD4 FP inh: blocks human protein arginine deiminase 4 | Q9UM07 | recombinant PAD4, RCA probe fluorescence polarization | inhibition, % at 6.36 µM | 0.41% of 330,000 active | AID 485272;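 active = percent inhibition above a cutoff equal to the mean of all tested compounds plus 3 SD, cut at about 15% in these data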
PRMT1 FP inh: inhibitors of human PRMT1; recombinant PRMT1, activity-based probe fluorescence polarization; inhibition, % at 2.79 µM; 1.3% of 370,000 active; AID 652257;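 active = inhibition above about 21% made by adding two undisclosed values, limit read from the data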
Target sequence (Q99873 whole entry, looked up): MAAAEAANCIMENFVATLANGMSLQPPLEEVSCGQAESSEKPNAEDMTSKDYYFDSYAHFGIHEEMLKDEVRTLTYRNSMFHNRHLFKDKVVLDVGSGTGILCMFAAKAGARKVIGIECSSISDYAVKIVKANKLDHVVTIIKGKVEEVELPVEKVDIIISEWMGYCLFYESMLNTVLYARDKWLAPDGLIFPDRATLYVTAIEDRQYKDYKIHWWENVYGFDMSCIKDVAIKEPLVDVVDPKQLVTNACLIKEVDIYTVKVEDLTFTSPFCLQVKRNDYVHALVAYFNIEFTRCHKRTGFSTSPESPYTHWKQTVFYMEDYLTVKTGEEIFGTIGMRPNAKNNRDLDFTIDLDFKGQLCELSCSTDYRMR
GSTO1 inh: GSTO1 inhibition, counter-screen for RBBP9 inhibitors; AID 1974; inhibition, % at 5.96 µM; recombinant GSTO1, activity-based probe fluorescence polarization; 1.1% of 300,000 active;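 active = inhibition above the campaign mean inhibition plus 3 SD, cut at about 35% in these data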
Target sequence (P78417 whole entry, looked up): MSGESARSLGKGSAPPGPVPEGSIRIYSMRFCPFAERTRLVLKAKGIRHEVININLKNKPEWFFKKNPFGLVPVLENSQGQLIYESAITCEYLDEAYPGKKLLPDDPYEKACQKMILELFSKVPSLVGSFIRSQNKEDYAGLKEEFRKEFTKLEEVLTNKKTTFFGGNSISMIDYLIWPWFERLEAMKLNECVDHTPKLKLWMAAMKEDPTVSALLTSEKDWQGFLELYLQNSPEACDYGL
TDP2 inh: TDP2 (human) inhibition, absorbance primary screen. O95551. recombinant TDP2, T5PNP hydrolysis, p-nitrophenol absorbance 415 nm. inhibition, % at 12.8 µM. 0.34% of 370,000 active;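 active = inhibition above the mean of all tested compounds plus 3 SD, set per campaign, cut at about 25% in these data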
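Test system: Human TDP2 enzyme | Reagent: 5 mM T5PNP | Compound dosing: 12.8 µM single point, 1% DMSO | Incubation: Enzyme reaction with compound for 2 h at 37 °C | Technique: p-Nitrophenol epi absorbance | Read-out: % inhibition relative to enzyme-containing and enzyme-free wells | Benchmarks: High control without enzyme, low control DMSO plus TDP2 | Replicates: Singlicate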
GSTO1 confirm: GSTO1 (human) inhibition, confirmation. recombinant GSTO1, probe fluorescence polarization. inhibition, % at 5.96 µM. 54% of 2,400 active. shares compounds with GSTO1 inh;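 active = inhibition above the primary screen's cutoff, its mean inhibition plus 3 SD, cut at about 35% in these data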;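 also: loss of polarization as inhibitors block binding of rhodamine sulfonate ester activity probe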
Each line names hits and unclear results; the compound was inactive in the other large screens (follow-up assays come after a bar, where shown).

C[C@H]1COc2cc(Br)ccc2S(=O)(=O)N1Cc1cn(Cc2ccccc2)nn1	none (no result: eLon inh, PAD4 FP inh, GSTO1 inh)
COCCNC(=O)c1ccc2c(c1)S(=O)(=O)c1cc(Cl)ccc1C2=O	none (no result: GSTO1 inh)
C/C(=N\NC(=O)c1cc(O)cc(O)c1)c1ccc(NC(=O)Cc2ccccc2)cc1	GSTO1 inh 38 | GSTO1 confirm 47
O=C(NN=Cc1ccccc1C(F)(F)F)c1cc(-c2ccc(Cl)cc2)n[nH]1	none (no result: eLon inh, PAD4 FP inh, GSTO1 inh)
Cc1c(C=O)c2ccccn2c1C(=O)c1ccc(F)cc1	GSTO1 inh 39 | GSTO1 confirm inactive
COc1ccc2c(c1)CO[C@H]([C@H](O)CO)[C@H]2/C=C/c1ccccc1	none (no result: eLon inh, PAD4 FP inh, GSTO1 inh)
O=c1c2ccccc2n(Cc2ccno2)n1[C@@H](Cc1ccccc1)Cn1cc(C2CCCC2)nn1	none (no result: eLon inh, PAD4 FP inh, GSTO1 inh)
COC(=O)CCC(=O)OC1(C)C(=O)C2=CN(C3CCCC3)C(c3ccc(OC)cc3)=CC2=C(Br)C1=O (stereo unspecified)	GSTO1 inh 50 | GSTO1 confirm inactive
CCN1CCCCC(NC(=O)COCc2ccccc2)C1=O (stereo unspecified)	none (no result: eLon inh, PAD4 FP inh, GSTO1 inh)
CC(C)CSc1nnc(-c2ccco2)n1C	none (no result: eLon inh, PAD4 FP inh, GSTO1 inh)
COc1ccccc1N(O)C1CC(=O)N(c2ccc(F)cc2)C1=O (stereo unspecified)	PRMT1 FP inh 31, GSTO1 inh 57 | GSTO1 confirm inactive
CC(=O)Oc1c(Cl)c(N2CCOCC2)c(OC(C)=O)c2ccccc12	GSTO1 inh 44 | GSTO1 confirm inactive
O=C1C(NS(=O)(=O)c2ccc(Br)cc2)=C(N2CCCCC2)C(=O)c2ccccc21	GSTO1 inh 42 | GSTO1 confirm inactive
CC(c1ccc(NC(=O)OC(C)(C)C)cc1)c1cn(C)c2ccccc12 (stereo unspecified)	none (no result: eLon inh, PAD4 FP inh, GSTO1 inh)
O=C1CC(CC(=O)N/N=C/c2ccccc2[N+](=O)[O-])=NN1	GSTO1 inh 52 | GSTO1 confirm inactive
CCOC(=O)C(=O)Nc1cc(C)nn1-c1nc2ccccc2[nH]1	GSTO1 inh 45 | GSTO1 confirm inactive
OCCC1CN(Cc2cccc(-c3ccco3)c2)CCN1Cc1ccsc1 (stereo unspecified)	none
CCN(CC)S(=O)(=O)c1ccc(Cl)c(C(=O)Nc2nncs2)c1	none
Cc1ccc(C)c(NC(=O)CSc2nc(C)cc(=O)[nH]2)c1	none (no result: eLon inh, PAD4 FP inh, GSTO1 inh)
O=C(Nc1ccccc1Cl)OC1CC2CC1[C@H]1CCCCN1[C@H]2Cc1ccccc1 (stereo partly specified)	none (no result: eLon inh, PAD4 FP inh, GSTO1 inh)
CN(Cc1ccccc1Cl)C(=O)CN1C(=O)C2(OCCCO2)c2ccccc21	none (no result: eLon inh, PAD4 FP inh, GSTO1 inh)
COc1cccc2c(SCC(=O)N/N=C/c3ccc(O)c(O)c3)cc(C)nc12	PRMT1 FP inh 29, GSTO1 inh 62 | GSTO1 confirm inactive
COc1ccccc1N(C)S(=O)(=O)c1ccc(C(=O)OCC(=O)c2c[nH]c3ccccc23)cc1	none
O=[N+]([O-])c1cccc(C2=Nn3c(nnc3-c3ccccc3)SC2)c1	none (no result: eLon inh, PAD4 FP inh, GSTO1 inh)
COCCN(C(=O)COC(=O)c1cc2c(s1)CCC2)c1c(N)n(Cc2ccccc2)c(=O)[nH]c1=O	GSTO1 inh 52 | GSTO1 confirm 36
COc1ccc(N2C(=O)CSC23C(=O)N2c4c(cccc43)C(C)=CC2(C)C)cc1 (stereo unspecified)	none
C=c1[nH]cc(C(C)c2c(C)n(C)c3ccccc23)/c1=C/C (stereo unspecified)	none (no result: eLon inh, PAD4 FP inh, GSTO1 inh)
O=C1C(Cl)=C(Nc2ccccc2)C(=O)c2ccccc21	GSTO1 inh 102 | GSTO1 confirm 90
CCOC(=O)N1CCN(CC(=O)Nc2ccc(F)cc2F)CC1	GSTO1 inh 43 | GSTO1 confirm inactive
COCC(=O)N[C@@H]1C[C@@H]2O[C@H](CO)CC[C@@H]2O[C@@H]1CCc1ccc(-c2ccccc2)cc1	none (no result: eLon inh, PAD4 FP inh, GSTO1 inh)
N#CC1(c2nc3ccccc3[nH]2)CC1c1ccc2c(c1)OCO2 (stereo unspecified)	GSTO1 inh 46 | GSTO1 confirm inactive
O=C1CC(N(O)c2ccccc2)C(=O)N1c1cc(Cl)cc(Cl)c1 (stereo unspecified)	PAD4 FP inh 15, GSTO1 inh 68 | GSTO1 confirm inactive
COc1cc(/C=N/Nc2nc3ccccc3[nH]2)ccc1O	none
COc1ccc(-c2nnc(SCc3c(F)cccc3F)n2N)cc1	none (no result: eLon inh, PAD4 FP inh, GSTO1 inh)
O=C(Nc1nc2ncccn2c1-c1ccc(F)c(F)c1)C1CC1	none (no result: eLon inh, PAD4 FP inh, GSTO1 inh)
CCc1cc(=O)oc2cc(OC(C)=O)cc(OC(C)=O)c12	GSTO1 inh 47 | GSTO1 confirm inactive
Cc1cccc(N=C2NC(=O)/C(=C/c3cccn3C)S2)c1C	none
COc1ccccc1C(c1c(O)nc(SC)[nH]c1=O)c1c(O)nc(SC)[nH]c1=O	none
Cc1ccc2nc(-c3ccc(CN4CCC5(CC4)CNc4ccccc45)cc3)c(-c3ccccc3)nc2c1	none (no result: eLon inh, PAD4 FP inh, GSTO1 inh)
CC(C)(C)c1ccc2c(c1)OC(C(=O)N/N=C/c1ccc[nH]1)CO2 (stereo unspecified)	none (no result: eLon inh, PAD4 FP inh, GSTO1 inh)
CC(=O)Nc1cc(-c2cccc(NS(C)(=O)=O)c2)cn2c(-c3cccc(C(F)(F)F)c3)cnc12	none (no result: PAD4 FP inh, GSTO1 inh)
O=C(O)c1ccc(NC2=C(Cl)C(=O)c3ccccc3C2=O)cc1	GSTO1 inh 79 | GSTO1 confirm 49
CCOC(=O)[C@@]12CCCC=C1N(CCc1ccc(Cl)cc1)C(=O)[C@H]2CC(=O)NCc1cccc2ccccc12	none (no result: eLon inh, PAD4 FP inh, GSTO1 inh)
CCOCC(=O)Nc1nnc(Cc2ccc(OC)cc2)s1	GSTO1 inh 39 | GSTO1 confirm inactive
CCOC(=O)C1=C(CSc2nc3c(cc2C#N)CN(C)CC3)OC(N)=C(C#N)C1c1ccc(Cl)cc1 (stereo unspecified)	none
N#CC(C#N)=C1NC2(CCCCC2)Cc2ccccc21	none
CC1=C[C@]2(C[N+](Cc3ccccc3)=C(N)N2)n2c(=O)n(-c3ccccc3)c(=O)n2C1	none (no result: eLon inh, PAD4 FP inh, GSTO1 inh)
COC(=O)C(C(C)=O)C1=C/C(=N\S(=O)(=O)c2ccc(C)cc2)c2ccccc2C1=O (stereo unspecified)	GSTO1 inh 49 (no result: PRMT1 FP inh, TDP2 inh) | GSTO1 confirm inactive
COC(C[C@@H]1O[C@H]1[C@H](O)[C@@H](C)OCc1ccccc1)OC	GSTO1 inh 40 (no result: eLon inh, PRMT1 FP inh, TDP2 inh) | GSTO1 confirm inactive
CC(=O)c1ccc(Nc2nc(C(N)COCc3ccccc3)cs2)cc1 (stereo unspecified)	none (no result: PAD4 FP inh, GSTO1 inh)
CC(=O)Nc1ccc(-n2c(C)ccc2C)cc1	none
